Consider 13 molecules from ChEMBL document CHEMBL1121883, “1-(Naphthylalkyl)-1H-imidazole derivatives, a new class of anticonvulsant agents” (J Med Chem, 1981).

The test system of data set [1] is Mus musculus. In words: Dose of compound causing a neurological deficit in 50% of mice after ip administration; 66-92. The data set is classed as functional. Summed up: (§1)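 Traction test in male Hilltop ICR-derived mice (19-30 g, groups of 8-10) just before electroshock, 15 min after ip or 30 min after oral dosing. Mice placed on a 16-gauge, 65-cm copper wire 40 cm above the table; deficit scored as failure to stay on for 10 s. ND50 with 95% limits by Litchfield-Wilcoxon.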

For data set [2], the system named is Mus musculus. Nature of the data set: Compound was evaluated for anticonvulsant activity by maximal electroshock assay(MES) in mice after ip administration; 11-18. It counts as functional. A digest of the protocol:
(§2)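 Male Hilltop ICR-derived mice (19-30 g), groups of 8-10, dosed ip with compound or aqueous vehicle. After 15 min pretreatment, a transcorneal 60-Hz, 50 mA shock was given for 0.2 s. Just before the shock, each mouse was tested on a horizontal wire (10 s). Quantal data were analysed by Litchfield-Wilcoxon to give ED50 with 95% confidence limits.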
For orientation: In the maximal electroshock model the usual endpoint is tonic extension of the hind limbs.

The subject of data set [3] is Rattus norvegicus. Nature of the data set: Dose of compound causing a neurological deficit in 50% of rat after po administration. It counts as functional. A digest of the protocol:
(§3)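 Rats (Simonsen Sprague-Dawley-derived, 80-110 g, groups of 8-10) placed on a suspended 16-gauge, 65-cm copper wire just before electroshock. Deficit scored as inability to remain for 8 s. Pretreatment was 15 min ip or 30 min oral. Quantal data analysed by Litchfield-Wilcoxon to give ND50 with 95% limits.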

Data set [4] has as its system Mus musculus. Nature of the data set: Protective index defined as ND50 (p.o.) divided by MES ED50(op). The data set is classed as functional. A digest of the protocol: (§4)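 Ratio of ND50 from the wire traction test to MES ED50, both measured by the same route (ip or oral) in the same animals. Quantal dose-response data for each were evaluated by Litchfield-Wilcoxon.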

Data set [5] relates to Rattus norvegicus. Nature of the data set: Dose of compound causing a neurological deficit in 50% of rat after ip administration. The data set is classed as functional. Summed up:
as §3

In data set [6] the test system is Rattus norvegicus. Nature of the data set: Compound was evaluated for anticonvulsant activity by maximal electroshock assay(MES) in rat after po administration; 13-39. The data set is classed as functional. Summed up:
(§5)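 Male Simonsen Sprague-Dawley-derived rats, 80-110 g, groups of 8-10, dosed with compound or aqueous vehicle; pretreatment 15 min after ip or 30 min after oral dosing. Transcorneal electroshock, 150 mA, 60 Hz, 0.2 s, given after the wire test. ED50 with 95% confidence limits from quantal data by Litchfield-Wilcoxon.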

Data set [7] deals with Mus musculus. In words: (§6) Lethal dose was measured in mice after ip administration. The data set is classed as functional. Summed up: (§7)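 Male Simonsen ICR-derived mice (16-24 g), groups of three, given compound ip in increasing doses within a behavioral screen. Deaths counted on day 5, and LD50 estimated from 5-day survival. Quantal data analysed by the Litchfield-Wilcoxon method.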

In data set [8] the test system is Rattus norvegicus. In words: Compound was evaluated for anticonvulsant activity by maximal electroshock assay(MES) in rat after ip administration; 0.6-6.6. The data set is classed as functional.
Data set [9] concerns Mus musculus. Nature of the data set: Compound was evaluated for anticonvulsant activity by maximal electroshock assay(MES) in mice after po administration; 37-60. The data set is classed as functional. Summed up: (§8)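 Male Hilltop ICR-derived mice (19-30 g), groups of 8-10, given compound or aqueous vehicle orally. The transcorneal 60-Hz shock (50 mA, 0.2 s) followed a 30 min pretreatment and a wire-hang neurological check (10 s). ED50 and 95% confidence limits were obtained from quantal data by the Litchfield-Wilcoxon method.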

The subject of data set [10] is Mus musculus. Nature of the data set: Dose causing a neurological deficit in 50% of mice following p.o. administration. The data set is classed as functional. Summed up:
as §1

The test system of data set [11] is Mus musculus. In words: Dose causing a neurological deficit in 50% of mice after ip administration. It counts as functional. A digest of the protocol: as §1
In data set [12] the test system is Mus musculus. Nature of the data set: Anticonvulsant activity in mouse maximal electroshock assay following i.p. administration. The data set is classed as functional. To be noted: ip. Summed up: as §2
Data set [13] deals with Rattus norvegicus. In words: Compound was evaluated for anticonvulsant activity by maximal electroshock assay(MES) in rat after ip administration. It counts as functional.
Data set [14] is described as follows: as §6. The data set is classed as toxicity, organism-based. To be noted: mouse, in vivo. A digest of the protocol: as §7
Data set [15] deals with Mus musculus. In words: Protective index is defined as ND50 (i.p.) divided by MES ED50(i.p.). It counts as functional. A digest of the protocol:
as §4

Data set [16] concerns Mus musculus. Nature of the data set: Compound was evaluated for anticonvulsant activity by maximal electroshock assay(MES) in mice after ip administration; 18-48. The data set is classed as functional. Summed up: as §2
Data set [17] relates to Mus musculus. Nature of the data set: Dose of compound causing a neurological deficit in 50% of mice after ip administration; 57-91. It counts as functional. Summed up: as §1
Data set [18] relates to Mus musculus. In words: Dose of compound causing a neurological deficit in 50% of mice after ip administration; 32-90. The data set is classed as functional. Summed up:
as §1

In data set [19] the test system is Mus musculus. In words: Compound was evaluated for anticonvulsant activity by maximal electroshock assay(MES) in mice after ip administration; 14-33. The data set is classed as functional. A digest of the protocol:
as §2

For data set [20], the system named is Mus musculus. In words: Compound was evaluated for anticonvulsant activity by maximal electroshock assay(MES) in mice after po administration; 15-26. The data set is classed as functional. Summed up:
as §8

Data set [21] has as its system Mus musculus. In words: Compound was evaluated for anticonvulsant activity by maximal electroshock assay(MES) in mice after ip administration; 8-13. The data set is classed as functional. A digest of the protocol: as §2
The subject of data set [22] is Mus musculus. In words: Dose of compound causing a neurological deficit in 50% of mice after ip administration; 41-246. The data set is classed as functional. A digest of the protocol:
as §1

The test system of data set [23] is Rattus norvegicus. Nature of the data set: Compound was evaluated for anticonvulsant activity by maximal electroshock assay(MES) in rat after ip administration; 3.8-8.4. The data set is classed as functional.
Data set [24] relates to Mus musculus. In words: Dose of compound causing a neurological deficit in 50% of mice after po administration. It counts as functional. Summed up:
as §1

The subject of data set [25] is Rattus norvegicus. Nature of the data set: Compound was evaluated for anticonvulsant activity by maximal electroshock assay(MES) in rat after po administration; 15-36. The data set is classed as functional. Summed up:
as §5

In data set [26] the test system is Mus musculus. In words: Compound was evaluated for anticonvulsant activity by maximal electroshock assay(MES) in mice after po administration; 13-23. It counts as functional. Summed up:
as §8

The subject of data set [27] is Rattus norvegicus. Nature of the data set: Dose of compound causing a neurological deficit in 50% of rat after ip administration; 29-57. The data set is classed as functional. A digest of the protocol: as §3
Data set [28] deals with Rattus norvegicus. In words: Compound was evaluated for anticonvulsant activity by maximal electroshock assay(MES) in rat after ip administration; 1.5-6.7. It counts as functional.
For data set [29], the system named is Mus musculus. In words: Dose of compound causing a neurological deficit in 50% of mice after po administration; 82-1100. It counts as functional. Summed up:
as §1

The test system of data set [30] is Mus musculus. Nature of the data set: Dose of compound causing a neurological deficit in 50% of mice after ip administration; 21-52. It counts as functional. Summed up: as §1
Data set [31] deals with Rattus norvegicus. Nature of the data set: Compound was evaluated for anticonvulsant activity by maximal electroshock assay(MES) in rat after po administration; 4.5-19. The data set is classed as functional. Summed up: as §5

Several values for one entry are separate records, joined by “and”; a condition that tells them apart may be missing. Equal entries are not always repeated.

Usually ED50 stands for the dose that gives a 50% effect, or the effect in half of the subjects. As usually defined, the LD50 is the dose expected to kill half of the subjects tested. A high value points to lower toxicity. As for `Cl.O=C(Cn1ccnc1)c1ccc2ccccc2c1` [NAFIMIDONE HYDROCHLORIDE], the ND50 was 83 mg/kg in data set [1], more than 100 mg/kg in data set [3], more than 100 mg/kg in data set [5] and more than 200 mg/kg in data set [10]. For the same molecule, the ED50 in [2] amounted to 15 mg/kg; in data set [6], 26 mg/kg; in data set [8] it was 1.7 mg/kg; in [9] it was 48 mg/kg. Further, the PI in [4] is given as more than 4.2. In data set [7], the 50% lethal dose (LD50) was more than 100 mg/kg.

Consider `Cl.c1ccc2cc(Cn3ccnc3)ccc2c1`, for which the ND50 in data set [5] and in data set [11] was 32 mg/kg each time. Besides, the ED50 turned out to be 25 mg/kg in [12] and 6.2 mg/kg in data set [13].

On to `CCCSC(Cn1ccnc1)(SCCC)c1ccc2ccccc2c1.Cl`, for which the ND50 in [11] is more than 100 mg/kg. In addition, the ED50 in data set [12] was more than 100 mg/kg. For the same molecule, the LD50 in data set [14] is more than 100 mg/kg.

On to `Cc1ccccc1OC(Cn1ccnc1)c1ccc2ccccc2c1.Cl` (stereo not given), for which the PI in data set [15] worked out at 2.1. Moreover, in data set [16], the ED50 is 33 mg/kg. Further, the ND50 in data set [17] was found to be 70 mg/kg.

`COc1c(C(=O)Cn2ccnc2)ccc2ccccc12.Cl` had a PI in [15] of 2.2. The ND50 in [18] came to 51 mg/kg. Besides, the ED50 in data set [19] was determined as 23 mg/kg.

For the molecule `Cl.c1ccc(SC(Cn2ccnc2)(Sc2ccccc2)c2ccc3ccccc3c2)cc1`, the ND50 in data set [11] is more than 60 mg/kg. In data set [12], this molecule had an ED50 of more than 60 mg/kg.

In data set [11], `CC(C)SC(Cn1ccnc1)(SC(C)C)c1ccc2ccccc2c1.Cl` gave an ND50 of more than 100 mg/kg. In addition, the 50% effect level in data set [12] (ED50) was put at a dose of 86 mg/kg. In [15], this molecule returned a PI of more than 1.2.

As to `Cl.c1ccc2cc(C3(CCn4ccnc4)SCCS3)ccc2c1`, the ND50 in [11] amounted to 33 mg/kg. In data set [12], the ED50 is 15 mg/kg. In data set [15], this molecule showed a PI of 2.2.

`Cl.c1ccc2c(C3(Cn4ccnc4)SCCS3)cccc2c1` had an ND50 in data set [11] of 57 mg/kg. Moreover, in data set [12], it took a dose of 26 mg/kg to reach the 50% effect level (ED50). Also, in data set [15], the PI is 2.2.

As for `Cl.O=C(CCn1ccnc1)c1ccc2ccccc2c1`, the ED50 in data set [20] was 20 mg/kg; in [21], 10 mg/kg; in data set [23], 5.9 mg/kg; in [25] it was 25 mg/kg. Also, the ND50 was more than 100 mg/kg in data set [3], more than 60 mg/kg in data set [5], 60 mg/kg in data set [22] and more than 100 mg/kg in data set [24]. For the same molecule, the PI was >5 and >4 in data set [4]; 6 and >10 in data set [15].

`Cl.c1ccc(CSC(Cn2ccnc2)(SCc2ccccc2)c2ccc3ccccc3c2)cc1` showed an ND50 in data set [11] of more than 100 mg/kg. Moreover, in data set [12], the ED50 is more than 100 mg/kg.

For `Cl.c1ccc2cc(C3(Cn4ccnc4)OCCO3)ccc2c1`, the figures for the ED50 in data set [26], in [28] and in data set [31] were 18 mg/kg, 4.5 mg/kg and 10 mg/kg, respectively. The ND50 in [27] was 41 mg/kg; in data set [3], more than 300 mg/kg; in data set [29], 173 mg/kg; in data set [30], 31 mg/kg. Besides, the LD50 in data set [7] is more than 100 mg/kg.

For the molecule `OC(Cn1ccnc1)c1ccc2ccccc2c1` (stereo not given), the LD50 in data set [14] was more than 300 mg/kg.
